The list is not random: actives were taken first. Their share in the collection is about 1.3%.
PLCb3 inh = inhibitors of human phospholipase C beta3 | actives 0.18% (n = 370,000) | inhibition, % at 12.2 µM | Q01970 | Purified PLC-beta3, fluorogenic substrate, fluorescence;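 note: 0% = median of compound wells on plate and 100% = full blocker control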
Arrestin-AP2 inh = blocks beta-arrestin peptide binding to AP2 adaptin; FITC-arrestin peptide / GST-AP2 beads, flow cytometry; AP2 beta2 appendage carries R879A mutation; actives 0.31% (n = 340,000); inhibition, % at 10 µM;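 active = inhibition above a set limit, near 3 SD of compounds lacking own fluorescence, cut at about 54% in these data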;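 note: plate controls were DMSO wells for no effect and 5 µM unlabelled arrestin peptide for full effect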
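System: GST-AP2 R879A glutathione beads. Medium: PBS with 0.05% Tween 20 and 0.1% BSA. Also added: FITC-arrestin peptide, 50 nM. Incubation: 12 min plus 1 h, RT. Measured by: high-throughput flow cytometry of beads, ex 488, em 535 nm. Evaluation: percent drop in bead-associated FITC signal.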
NTR1 ag = activates human neurotensin receptor 1; P30989; NTR1-U2OS beta-arrestin-GFP spot imaging, agonist mode; AID 493036; actives 0.17% (n = 330,000); activation, % at 20 µM;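 active = activation at or above 40% of the spot to cytoplasm intensity ratio, with at least 20 cells analyzed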;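 note: 0% = DMSO without peptide and 100% = 100 nM NTR1 peptide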
PLC-gamma1 inh = PLC-gamma1 (human) inhibition, primary screen; AID 720700; P19174; actives 0.84% (n = 370,000); purified PLC-gamma1, fluorogenic substrate, fluorescence; inhibition, % at 12.2 µM; in the data active = inhibition above about 9.5%
PLCgamma1 ctr = inhibits human PLC-gamma1 in PLC-beta3 counter-screen; inhibition, % at 12.3 µM; shares compounds with PLC-gamma1 inh; actives 3.1% (n = 3,300); purified PLC-gamma1, fluorogenic substrate, fluorescence; in the data active = inhibition above about 9.5%
PLCb3 confirm = confirmation of human PLC-beta3 inhibitors | inhibition, % at 12.3 µM | purified PLC-beta3, fluorogenic substrate fluorescence | shares compounds with PLC-gamma1 inh | actives 1% (n = 3,300)
Starred values were filed as active, the others as inactive; . = no result shown. Cut-off read from the data, not from the text of the source, unless noted: active = inhibition above about 11%; inactive = the rest.

SMILES | PLCb3 inh | Arrestin-AP2 inh | NTR1 ag | PLC-gamma1 inh | PLCgamma1 ctr | PLCb3 confirm
COc1ncccc1C(=O)NC1CCCc2c1cnn2-c1ccc(C)c(C)c1 (stereo not drawn) | -12.0 | 6.1 | 1.4 | -3.1 | . | .
O=C(CCc1ccc(S(=O)(=O)NCCc2ccccc2)cc1)Nc1ccc2c(c1)OCO2 | -0.6 | -5.0 | 1.8 | 10.2* | -5.8 | -3.8
O=C(Nc1ccc([N+](=O)[O-])cc1)Nn1cnnc1 | 3.9 | 27.8 | 0.7 | 12.1* | -2.5 | -2.5
COc1ccc(CNCCC(c2ccc(F)cc2)c2ccc(OC(C)C)cc2)cc1OC (stereo not drawn) | -2.1 | 1.3 | 26.0 | 10.6* | -4.2 | 2.0
C/C=C/C=C/C(=O)c1cc(C)c(OC(=O)CNC(=O)OC(C)(C)C)c(C)c1O | -16.8 | . | . | -12.0 | . | .
